Assay outcomes deposited in PubChem BioAssay by several laboratories.
Compounds with a hit are over-represented: about 2.9% of the library has one in this group of screens.
JNK3 blocker – blocks human JNK3 kinase activity | P53779 | purified JNK3 kinase activity, HTS | inhibition, % at 8 µM | 60,000 tested, 0.61% active | AID 746; in the data active = inhibition above about 17%;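 note: 0% = DMSO and 100% = reference inhibitor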
Target sequence (P53779 whole entry, looked up): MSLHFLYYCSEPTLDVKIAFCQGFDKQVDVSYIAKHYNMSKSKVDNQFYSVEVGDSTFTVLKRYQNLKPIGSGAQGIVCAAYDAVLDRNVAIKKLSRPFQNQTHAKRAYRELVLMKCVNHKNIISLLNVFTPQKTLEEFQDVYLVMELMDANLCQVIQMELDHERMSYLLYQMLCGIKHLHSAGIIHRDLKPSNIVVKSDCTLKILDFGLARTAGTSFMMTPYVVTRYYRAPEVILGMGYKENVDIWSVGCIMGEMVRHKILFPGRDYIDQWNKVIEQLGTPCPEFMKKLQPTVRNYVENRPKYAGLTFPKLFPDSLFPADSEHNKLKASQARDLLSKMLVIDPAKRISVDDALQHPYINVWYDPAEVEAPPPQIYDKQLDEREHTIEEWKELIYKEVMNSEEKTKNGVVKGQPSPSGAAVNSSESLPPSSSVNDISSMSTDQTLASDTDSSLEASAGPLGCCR
ROCK2 blocker – blocks human Rho kinase 2 activity; O75116; purified ROCK2, Kinase-Glo ATP depletion luminescence; inhibition, % at 6 µM; 60,000 tested, 0.35% active;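 active = inhibition above the screen-wide mean inhibition plus 3 SD, cut at about 18% in these data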;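 note: plate controls were DMSO wells for no effect and Y-27632 control wells after no-enzyme background subtraction for full effect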
Htt clearance – mutant huntingtin protein clearance | HeLa Exon1htt(103Q)mCFP, aggregate imaging; zero = plate's median compound well | inhibition, % at 1.5 µM | 47,000 tested, 0.42% active;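 active = inhibition of aggregate fluorescence above about 70%, also judged a hit by eye on the cell image, limit read from the data, passing the limit was not always enough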;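 note: cells exposed to compound for three days before fixation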
SF1 activator – activates the human nuclear receptor SF-1. Q13285. CHO-K1 Gal4-SF-1 LBD luciferase reporter; % increase over DMSO SF-1-specific signal. activation, % at 10 µM. 65,000 tested, 1.9% active;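 active = activation above the mean activation of all tested compounds plus 3 SD, cut at about 50% in these data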
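Test system: transient Gal4-SF-1 LBD reporter, CHO-K1; Amount: 4,000 CHO-K1 cells per well; Doses: 10 µM only; Timing: compound exposure 20 h at 37 °C; Signal: luciferase light emission; Read-out basis: percent activation relative to DMSO median and mock-transfected background; Control set: DMSO negative control and −SF1 background wells; Replicates: one test per compound.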
PKA kinase inh – blocks human protein kinase A activity | P17612 | 65,000 tested, 0.1% active | inhibition, % at 6 µM | PKA Kemptide phosphorylation, Kinase-Glo ATP luminescence | AID 524;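 active = inhibition above the screen-wide mean inhibition plus 3 SD, cut at about 21% in these data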
RORa activator – activates the human nuclear receptor RORA; P35398; CHO-K1 Gal4-RORA LBD luciferase reporter, luminescence; percent increase over mock-subtracted basal signal; activation, % at 10 µM; 65,000 tested, 1.5% active; AID 560;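 active = activation above the mean of all tested compounds plus 3 SD, cut at about 49% in these data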;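 note: 0% = DMSO-treated RORA cells and 100% = added signal equal to DMSO minus mock-transfected cells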
An asterisk follows results filed as active; nt = not tested or not shown.

SMILES	JNK3 blocker	ROCK2 blocker	Htt clearance	SF1 activator	PKA kinase inh	RORa activator
CC1CNCCN1S(=O)(=O)c1cccc2cnccc12 (stereo unspecified)	-2.1	107.1*	nt	4.8	46.0*	-15.3
CC(C)c1ccc(C(=O)CC2(O)C(=O)N(CN3CCOCC3)c3ccccc32)cc1 (stereo unspecified)	nt	nt	-44.6	nt	nt	nt
Cc1oc(C(C)(C)C)cc1C(=O)Nc1cccc(/C=C/C(=O)O)c1	nt	nt	-34.4	nt	nt	nt
COc1cccc(C2=NOC(C(=O)Nc3cc(OC)c(OC)c(OC)c3)C2)c1 (stereo unspecified)	81.0*	-1.7	nt	15.9	0.0	-5.6
CC1(C)CC(=O)C(C=NCc2ccc3c(c2)OCO3)=C(O)C1	0.0	3.6	nt	10.7	-0.6	14.9
CCOC(=O)COn1c(=O)c(-c2ccc(OC)c(OC)c2)[n+]([O-])c2ccccc21	-2.9	6.1	74.3*	-3.2	4.6	-11.6
Cc1ccc(Cn2ccc(=O)c(OCc3c(Cl)cccc3Cl)c2C)cc1	nt	nt	-0.3	nt	nt	nt
CCCCOC1(c2ccccc2)NC(=S)NN=C1c1ccccc1 (stereo unspecified)	nt	nt	2.3	nt	nt	nt
O=c1c2ccccc2nc2sc3ccccc3n12	8.4	6.9	-15.9	56.8*	5.6	60.4*
N#C/C(=C(\O)c1ccco1)c1ccccn1	18.5*	5.7	-15.9	30.0	7.3	3.6
CCN(CC)c1ccc(NC(=O)c2ccccc2F)cc1	-15.4	-2.9	nt	73.8*	10.6	70.3*
N#CC1=C(SCC(=O)c2ccccc2)NC2=C(C(=O)CCC2)C1c1ccco1 (stereo unspecified)	57.5*	-10.1	nt	100.4*	-11.7	173.5*
O=C(CSc1nncs1)NC(=O)NCc1ccccc1	3.4	6.9	nt	-15.7	4.0	-0.9
Cc1nc2ccc(NC(=O)N3CCN(c4ccccn4)CC3)cc2s1	3.1	5.0	-11.6	-2.7	8.1	-6.7
COc1ccc(OCCOC(=O)Nc2ccccc2)cc1	4.1	6.7	nt	2.3	4.6	1.5
COC(=O)C1C(=O)c2c([nH]c(C(=O)OC3CCCCCC3)c2C)CC1C (stereo unspecified)	4.6	-3.2	nt	38.4	-7.8	73.9*
CN1CCN(C(=O)C23CCC(C)(c4nc5ccccc5nc42)C3(C)C)CC1 (stereo unspecified)	nt	nt	49.4	nt	nt	nt
CCOC(=O)c1ccc(NS(=O)(=O)N2CCCCCC2)cc1	2.2	6.3	64.3	24.0	6.3	49.4*
CCOC(=O)c1ccc(NC(=O)NC2CCN(CC(=O)NCc3ccc4c(c3)OCO4)CC2)cc1	-9.1	3.3	3.7	7.8	6.8	7.3
CN(C)c1ccc(-c2ccncc2)cc1	-9.6	19.3*	nt	15.9	8.3	45.0
O=C(Nc1ccc2c(c1)OCO2)c1cnc2n(c1=O)CCS2	-0.6	4.5	66.3	62.3*	10.7	36.3
CC1CCC(NC(=O)C2CCN(C(=O)NC3CCCCC3)CC2)CC1 (stereo unspecified)	-4.9	2.0	nt	-6.5	8.2	-6.6
COc1ccc(/C=N/n2c(SC)nnc(C(C)(C)C)c2=O)c(OC)c1	nt	nt	44.6	nt	nt	nt
Nc1ccc2oc(CCc3ccccc3)nc2c1	-5.2	4.5	39.9	79.4*	6.7	144.5*
COc1cc(NC(=O)c2cc3sccc3n2C)cc(OC)c1	-3.1	2.7	nt	106.5*	7.0	61.0*
SMILES	JNK3 blocker	ROCK2 blocker	Htt clearance	SF1 activator	PKA kinase inh	RORa activator
N#Cc1c(N)nc2c(c1-c1ccncc1)CCCCC2	1.2	2.4	-7.6	-6.5	2.2	-14.4
Cc1ccccc1Nc1nc(N)nc(COC(=O)c2cccn2C)n1	-2.9	1.6	nt	65.5*	0.7	60.3*
CN1CCN(c2ccc(C(=O)c3ccc(F)cc3)cc2)CC1	2.5	6.2	-22.7	38.5	5.6	60.6*
O=C(Nc1cnc2ccccc2c1)c1cccnc1	1.3	5.4	-329.3	75.0*	-2.8	58.1*
c1ccc(CSCc2cn3ccsc3n2)cc1	3.3	5.6	36.7	53.8*	13.0	57.6*
CCOC(=O)CSCC(=O)Nc1c(C(=O)C2CC2)oc2ccccc12	nt	nt	-45.5	nt	nt	nt
CCOc1ccccc1NC(=O)CN(c1ccc(OC)cc1)S(=O)(=O)c1c(C)noc1C	0.7	-0.7	-50.1	-10.9	-2.8	-16.3
O=C(c1cc(-c2ccc(Cl)c(Cl)c2)on1)N1CCCCC1	0.3	6.9	nt	43.0	-0.7	92.4*
O=C(Nc1ccc2c(c1)OCCO2)c1cnc2n(c1=O)CCS2	-1.0	2.1	-15.2	91.0*	5.3	88.1*
c1ccc(-c2noc(-c3ccncc3)n2)nc1	3.4	-31.3	nt	14.2	-16.9	34.7
CCc1cc2c(=O)c(-c3cscn3)coc2cc1O	-1.0	9.3	nt	31.4	8.3	2.5
O=C(COc1ccccc1)Nc1cccc(-c2nnc(-c3ccccc3)o2)c1	-5.5	2.8	nt	46.5	0.7	-5.4
CCOC(=O)C1CCN(Cc2nc3ccc(Cl)cc3n2CCO)CC1	2.9	-0.1	42.6	-7.1	5.7	-5.1
CCOc1ccc(NC(=O)c2ccccc2OC)cc1	0.1	3.2	3.7	73.0*	8.9	49.0*
Cn1c(NCc2ccccc2Cl)nc2ccccc21	-1.3	4.9	nt	45.9	6.9	50.2*
CN(C)S(=O)(=O)c1ccc(C(=O)OCn2nnc3ccccc3c2=O)cc1	nt	nt	61.8	nt	nt	nt
CCN(CC)c1ccc(NC(=O)c2cc(Cl)ccc2OC)cc1	nt	nt	6.5	nt	nt	nt
Cc1c(/C(O)=C2/C(=O)C(=O)N(CCN3CCOCC3)C2c2cccs2)cnn1-c1ccccc1 (stereo unspecified)	-3.3	-3.6	nt	11.8	-9.8	6.4
O=C(c1ccccc1)N1CCN2C(=O)c3ccccc3C12c1ccc(Cl)cc1 (stereo unspecified)	nt	nt	-72.3	nt	nt	nt
Cc1cc(C)c2c(N)c(C(=O)Nc3nccs3)sc2n1	-9.3	0.0	-27.1	-20.8	-0.4	45.9
Cc1ccc(-c2cc(C(=O)NCc3cccs3)no2)cc1	1.4	3.8	nt	60.3*	1.1	58.6*
CC(O)C(=O)NCCOCCOCCNC(=O)C(C)O (stereo unspecified)	2.2	4.6	nt	0.3	6.9	-0.9
COc1cccc(-c2cc(C(=O)Nc3cc(C)on3)no2)c1	-6.1	-2.8	-58.2	-5.3	-4.5	6.8
Cn1c(SCc2ccccc2Cl)nnc1-c1cnccn1	nt	nt	nt	56.1*	5.2	51.5*
Cc1ccc2[nH]c(-c3cccc(N)c3)cc2c1	-2.7	-2.8	nt	51.3*	-2.5	55.0*
SMILES	JNK3 blocker	ROCK2 blocker	Htt clearance	SF1 activator	PKA kinase inh	RORa activator
CNC(=O)c1[nH]cnc1C(=O)Nc1cccc(OC)c1	17.9*	5.6	11.5	12.2	1.5	-8.2
COCc1cc(C)nc2sc(C(=O)Nc3nccs3)c(N)c12	-3.7	4.0	nt	92.1*	9.4	31.2
CSc1nc2c(c(C(F)(F)F)n1)CC(C)CC2 (stereo unspecified)	nt	nt	3.3	nt	nt	nt
O=C(Nc1cccc(-c2nnc(-c3ccccc3)o2)c1)c1ccc(Br)o1	8.0	2.5	-31.8	67.0*	3.5	10.7
O=C(CSc1ncnc2ccccc12)N1CCCC1	7.0	10.4	-336.1	18.3	5.0	54.7*
O=C(c1ccco1)N1CCn2c1nc1ccccc12	4.0	-11.8	24.7	41.0	-6.2	62.0*
Cc1ccc2nc(Cc3ccc(N)cc3)oc2c1	20.5*	3.4	-12.1	67.8*	11.9	38.9
CCN1CCN(Cc2ccc3c(c2)Cc2ccccc2-3)CC1	-0.8	2.3	nt	35.5	5.9	26.6
